The record followed here is ChEMBL document CHEMBL3085764, “Azole-carbodithioate hybrids as vaginal anti-Candida contraceptive agents: design, synthesis and docking studies” (Eur J Med Chem, 2013).

The subject of test [1] is Candida albicans. Put plainly: Antifungal activity against Candida albicans clinical isolate after 48 hrs by broth microdilution technique. The class given is functional, organism-based. The method in brief: (§1)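 MIC by broth microdilution following NCCLS guidelines, in RPMI 1640 buffered with MOPS. Starting inoculum 1-5 × 10^3 CFU/mL. Plates incubated at 35 °C. MIC and IC50 read spectrophotometrically at 492 nm after 48 h.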
Background: In broth dilution the organism is exposed to a series of concentrations in liquid medium.

A short description of test [2]: Spermicidal activity in human semen assessed as sperm immobilization at 1.0 % w/v up to 30 seconds by phase contrast microscopy. Format: functional.
The subject of test [3] is Candida albicans. Put plainly: Antifungal activity against Candida albicans ATCC 10231 after 48 hrs by broth microdilution technique. Format: functional, organism-based. The following applies: ATCC 10231, 48 h. The method in brief: as §1
Test [4] in a line: Spermicidal activity in human semen assessed as sperm immobilization at 0.1 % w/v up to 30 seconds by phase contrast microscopy. Format: functional.
The next test concerns Cryptococcus neoformans. Nature of the test: Antifungal activity against Cryptococcus neoformans after 48 hrs by broth microdilution technique. Format: functional, organism-based. In outline:
as §1

Another test concerns Escherichia coli. Nature of the test: Antibacterial activity against Escherichia coli ATCC 9637 after 48 hrs by broth microdilution technique. The class given is functional. As to conditions: ATCC 9637, 48 h. In outline:
(§2)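 Broth microdilution following NCCLS guidelines in Mueller Hinton broth. Inoculum held at 1-5 × 10^3 cfu/mL. Plates incubated at 35 °C in a moist, dark chamber for 48 h. MIC and IC50 read spectrophotometrically at 492 nm.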

The test system of the next test is Klebsiella pneumoniae. Put plainly: Antibacterial activity against Klebsiella pneumoniae after 48 hrs by broth microdilution technique. Format: functional. The method in brief: as §2
Test [5] has as its system Candida albicans. Nature of the test: Antifungal activity against Candida albicans MTCC 183 after 48 hrs by broth microdilution technique. The class given is functional, organism-based. The following applies: MTCC 183, 48 h. The method in brief: as §1
The subject of the next test is Aspergillus fumigatus. Nature of the test: Antifungal activity against Aspergillus fumigatus after 48 hrs by broth microdilution technique. The class given is functional, organism-based. The method in brief: as §1
Test [6] has as its system Candida albicans. Put plainly: Antifungal activity against Candida albicans after 48 hrs by broth microdilution technique. Format: functional, organism-based. The method in brief:
as §1

The subject of test [7] is Trichophyton mentagrophytes. Nature of the test: Antifungal activity against Trichophyton mentagrophytes after 48 hrs by broth microdilution technique. The class given is functional, organism-based. In outline:
as §1

In the next test the test system is Trichomonas vaginalis. Nature of the test: Trichomonacidal activity against Trichomonas vaginalis after 48 hrs by trypan blue exclusion assay. Format: functional. As to conditions: read-out: MEC. The method in brief:
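T. vaginalis in log phase, grown in TYM with 10% FCS, vitamin mixture and penicillin/streptomycin at 37 °C. DMSO stocks ([…]) serially diluted in TYM down to 0.1 µg/mL; DMSO/TYM vehicle controls. 5 × 10^4 trophozoites added and incubated anaerobically at 37 °C. Viability checked by trypan blue from 3 to 48 h. MIC = lowest concentration killing all cells by 48 h. Three repeats.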

A further test relates to Staphylococcus aureus. Nature of the test: Antibacterial activity against Staphylococcus aureus ATCC 25923 after 48 hrs by broth microdilution technique. Format: functional. The following applies: ATCC 25923, 48 h. In outline:
as §2

For the next test, the system named is Candida parapsilosis. Put plainly: Antifungal activity against Candida parapsilosis ATCC 22019 after 48 hrs by broth microdilution technique. Format: functional, organism-based. The following applies: Lodderomyces parapsilosis, ATCC 22019, 48 h. The method in brief: as §1
In another test the test system is Pseudomonas aeruginosa. Nature of the test: Antibacterial activity against Pseudomonas aeruginosa ATCC BAA-427 after 48 hrs by broth microdilution technique. The following applies: ATCC BAA-427, 48 h. The class given is functional. In outline: as §2
The next test relates to Sporothrix schenckii. Nature of the test: Antifungal activity against Sporothrix schenckii after 48 hrs by broth microdilution technique. The class given is functional, organism-based. The method in brief:
as §1

Test [8] has as its system Candida albicans. Put plainly: Antifungal activity against Candida albicans clinical isolate CDRI after 48 hrs by broth microdilution technique. The class given is functional, organism-based. The method in brief: as §1

≈ marks a conversion by molar mass, not a printed value. Bounds are passed on as bounds.

With `C=CCSC(=S)n1ccnc1C`, the IC50 (as a rule, the concentration needed to halve the response being measured) with Candida albicans [1] turned out to be 2.1 µg/mL (≈ 10.6 µM); with Candida albicans [3], 4.53 µg/mL (≈ 22.8 µM); in the test on Cryptococcus neoformans it was 3.35 µg/mL (≈ 16.9 µM); in the test on Candida albicans [5], 3.61 µg/mL (≈ 18.2 µM); in the test with Aspergillus fumigatus, 18.1 µg/mL (≈ 91.3 µM); in the test on Candida albicans [6], 2.21 µg/mL (≈ 11.1 µM). The IC50 is > 50 µg/mL in test [7], 10.2 µg/mL (≈ 51.2 µM) in the test with Candida parapsilosis, 1.5 µg/mL (≈ 7.56 µM) in the test on Sporothrix schenckii and 7.26 µg/mL (≈ 36.6 µM) in the test with Candida albicans [8]. For the same compound, the Activity came to 100% in [2] and 0% in test [4]. Besides, the minimal inhibitory concentration (MIC) against Escherichia coli, with Klebsiella pneumoniae, against Staphylococcus aureus and against Pseudomonas aeruginosa was ≥ 50 µg/mL in each case. In addition, in the test on Trichomonas vaginalis, the minimal effective concentration was > 200 µg/mL.
On to `CCCCCCCCSC(=S)n1ccnc1C`, for which the IC50 in the test with Candida albicans [1] is > 50 µg/mL; in the test on Candida albicans [3], > 50 µg/mL; in the test on Cryptococcus neoformans, > 50 µg/mL; in the test on Candida albicans [5] it was > 50 µg/mL; in the test on Aspergillus fumigatus it was > 50 µg/mL; with Candida albicans [6], 7.21 µg/mL (≈ 26.7 µM). Besides, the IC50 is > 50 µg/mL in [7], > 50 µg/mL in the test with Candida parapsilosis, 4.47 µg/mL (≈ 16.5 µM) in the test with Sporothrix schenckii and 19 µg/mL (≈ 70.4 µM) in the test on Candida albicans [8]. For the same compound, the Activity in test [2] and in [4] was 100% each time. The MIC with Escherichia coli, in the test on Klebsiella pneumoniae, against Staphylococcus aureus and against Pseudomonas aeruginosa was ≥ 50 µg/mL in each case. For the same compound, the minimal effective concentration in the test on Trichomonas vaginalis was > 200 µg/mL.
As for `Cc1ncc([N+](=O)[O-])n1CCO` [METRONIDAZOLE], the Activity in test [2] and in test [4] was 0% in each case. Further, the minimal effective concentration with Trichomonas vaginalis stood at 2 µg/mL.
Consider `N#CCCCSC(=S)n1cnc2ccccc21`, for which the IC50 in the test with Candida albicans [1], with Candida albicans [3], in the test on Cryptococcus neoformans, in the test on Candida albicans [5], in the test on Aspergillus fumigatus and in the test on Candida albicans [6] was > 50 µg/mL each time. Also, the IC50 is > 50 µg/mL with Candida parapsilosis and 3.86 µg/mL (≈ 14.8 µM) with Candida albicans [8]. The Activity in test [2] was 100%; in test [4], 0%. Further, the MIC in the test with Escherichia coli, in the test with Klebsiella pneumoniae, with Staphylococcus aureus and in the test on Pseudomonas aeruginosa was ≥ 50 µg/mL throughout. Further, the minimal effective concentration in the test with Trichomonas vaginalis was > 200 µg/mL.
As to `OC(Cn1cncn1)(Cn1cncn1)c1ccc(F)cc1F` [FLUCONAZOLE], the IC50 in the test with Candida albicans [5] stood at 0.21 µg/mL (≈ 0.686 µM); with Aspergillus fumigatus, 0.38 µg/mL (≈ 1.24 µM); in [7], 0.06 µg/mL (≈ 0.196 µM); with Candida parapsilosis, 0.46 µg/mL (≈ 1.5 µM); in the test with Sporothrix schenckii, 0.08 µg/mL (≈ 0.261 µM).
Take `C=CCSC(=S)n1cnc2ccccc21`: the IC50 in the test on Candida albicans [1] is > 50 µg/mL; in the test with Candida albicans [3], > 50 µg/mL; in the test with Cryptococcus neoformans, > 50 µg/mL; with Candida albicans [5] it was 40.1 µg/mL (≈ 171 µM); with Aspergillus fumigatus, > 50 µg/mL; in the test with Candida albicans [6] it was > 50 µg/mL. Also, the figures for the IC50 (in test [7]; in the test with Candida parapsilosis; in the test on Candida albicans [8]) were > 50 µg/mL, > 50 µg/mL and 39.3 µg/mL (≈ 168 µM), respectively. The Activity in test [2] is given as 100%; in [4], 0%. Besides, the MIC in the test on Escherichia coli, in the test with Klebsiella pneumoniae, against Staphylococcus aureus and in the test with Pseudomonas aeruginosa was ≥ 50 µg/mL each time. In addition, in the test with Trichomonas vaginalis, the minimal effective concentration is > 200 µg/mL.
Turning to `CCCCCCCCSC(=S)n1ccnc1`, the IC50 with Candida albicans [1] is 1.06 µg/mL (≈ 4.13 µM); with Candida albicans [3] it was 7.68 µg/mL (≈ 29.9 µM); with Cryptococcus neoformans, > 50 µg/mL; in the test on Candida albicans [5] it was 4.61 µg/mL (≈ 18 µM); with Aspergillus fumigatus, 6.21 µg/mL (≈ 24.2 µM); in the test on Candida albicans [6], 5.72 µg/mL (≈ 22.3 µM). Moreover, the IC50 in test [7] is 1.48 µg/mL (≈ 5.77 µM); in the test on Candida parapsilosis, > 50 µg/mL; in the test on Candida albicans [8], 31.4 µg/mL (≈ 122 µM). The Activity was 100% in test [2] and 80% in test [4]. The minimum inhibitory concentration (MIC) in the test with Escherichia coli, in the test with Klebsiella pneumoniae, against Staphylococcus aureus and in the test with Pseudomonas aeruginosa was ≥ 50 µg/mL in each case. The minimal effective concentration in the test with Trichomonas vaginalis was > 200 µg/mL.
